Reference: ChEMBL document CHEMBL1133548, “Semisynthesis of antitumoral acetogenins: SAR of functionalized alkyl-chain bis-tetrahydrofuranic acetogenins, specific inhibitors of mitochondrial complex I” (J Med Chem, 2000)

Key:
[1] = Inhibition of NADH decylubiquinone (DB) oxidoreductase activity.; set-up: species or system Bos taurus
How it was run: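 Beef heart submitochondrial particles from sonicated frozen-thawed mitochondria, NADH-activated (300 µM) at 0.5 mg·mL⁻¹. Assay at 22 °C in 50 mM K phosphate pH 7.4, 1 mM EDTA, 0.28 nM complex I, with 75 µM NADH, 30 µM decylubiquinone, 2 µM antimycin and 2 mM KCN. Inhibitor titrated as ethanolic additions (5 min on ice each). NADH loss read at 340 nm; IC50 taken at 50% inhibition.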

[2] = biological target: Mitochondrial complex I; NADH oxidoreductase (Bos taurus, UniProt P25708+P52505); assay: Inhibition of NADH oxidase activity.; type: protein-complex assay
Sequence of Mitochondrial complex I; NADH oxidoreductase (P25708 21-464 limits assumed, other chains not shown): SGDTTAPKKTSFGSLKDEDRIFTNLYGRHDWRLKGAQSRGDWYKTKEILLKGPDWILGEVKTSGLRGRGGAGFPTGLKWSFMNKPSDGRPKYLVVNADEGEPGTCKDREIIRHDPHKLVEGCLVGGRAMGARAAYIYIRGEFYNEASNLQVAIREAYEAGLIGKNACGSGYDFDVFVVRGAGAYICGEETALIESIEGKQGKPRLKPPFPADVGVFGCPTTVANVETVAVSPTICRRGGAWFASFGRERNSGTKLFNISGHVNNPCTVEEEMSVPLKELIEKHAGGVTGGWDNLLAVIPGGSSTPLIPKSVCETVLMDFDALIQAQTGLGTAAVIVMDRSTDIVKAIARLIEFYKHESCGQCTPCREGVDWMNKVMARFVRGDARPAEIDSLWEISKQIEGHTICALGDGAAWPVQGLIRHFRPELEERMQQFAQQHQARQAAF
How it was run: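 Beef-heart submitochondrial particles (sonicated frozen-thawed mitochondria), preactivated with 300 µM NADH, assayed at 22 °C in 50 mM potassium phosphate pH 7.4, 1 mM EDTA (0.28 nM complex I). Aerobic oxidation of 75 µM NADH with no added quinone, followed at 340 nm. Ethanolic compound added cumulatively, 5 min on ice per step, ethanol ≤2%. IC50 is the final concentration giving 50% inhibition.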

[3] = Percent of relative potency by NADH oxidase assay
How it was run: (§1)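 Derived value: the compound's NADH oxidase IC50 expressed relative to that of the reference acetogenin. The oxidase assay used NADH-activated beef heart submitochondrial particles (0.28 nM complex I) oxidising 75 µM NADH aerobically without added quinone, at 22 °C and pH 7.4. Inhibitor was added stepwise with 5 min incubations on ice, and NADH decrease was followed at 340 nm.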

[4] = biological target: Mitochondrial complex I; NADH oxidoreductase (Bos taurus) (UniProt P25708+P52505); assay: Relative potency of inhibition of NADH oxidase (IC50); 4-dehydroxy-4-hydroxylimonorolliniastatin-1 as standard; type: protein-complex assay; how it was run: as §1
[5] = Ratio of IC50 of DB to that of NADH oxidase
How it was run: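 Ratio of two IC50 values measured on NADH-activated beef heart submitochondrial particles (0.28 nM complex I, 22 °C, pH 7.4 phosphate/EDTA). The numerator IC50 comes from NADH:decylubiquinone oxidoreductase (75 µM NADH, 30 µM DB, plus antimycin and cyanide). The denominator IC50 comes from aerobic NADH oxidase (75 µM NADH, no added quinone). Both activities were read at 340 nm.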

Structure (SMILES) | IC50 [1] [nM] | IC50 [2] [nM] | Relative potency [3] | Relative potency [4] | Ratio [5]
CCCCCC[C@H](O)CCC[C@H](O)[C@H]1CC[C@H]([C@H]2CC[C@H]([C@H](O)CCCCCCCCCCCCC3=C[C@H](C)OC3=O)O2)O1 [SQUAMOCIN] | 0.77 | 0.59 | 42.3 | 2.4 | 1.3
CCCCCCC(=O)CCC[C@H](O)[C@H]1CC[C@H]([C@H]2CC[C@H]([C@H](O)CCCCCCCCCCCCC3=C[C@H](C)OC3=O)O2)O1 | 1.3 | 0.65 | 38.5 | 2.6 | 1.9
CCCCCCCCCC[C@H](O)[C@H]1CC[C@@H]([C@@H]2CC[C@H]([C@H](O)CCCCCCCCCCC(=O)CC3=C[C@H](C)OC3=O)O2)O1 | 0.45 | 0.42 | 59.5 | 1.7 | 1.1
CCCCCCCCCC[C@H](OC(C)=O)[C@H]1CC[C@@H]([C@@H]2CC[C@H]([C@@H](CCCCCCCCCC[C@H](CC3=C[C@H](C)OC3=O)OC(C)=O)OC(C)=O)O2)O1 | 1890 | 1.46 | – | 5.8 | 1300
CCCCCC[C@H](CCC[C@@H](N=[N+]=[N-])[C@H]1CC[C@H]([C@H]2CC[C@H]([C@H](CCCCCCCCCCCCC3=C[C@H](C)OC3=O)N=[N+]=[N-])O2)O1)N=[N+]=[N-] | 315 | 18 | – | 72 | 17
CCCCCCCCCC[C@H](O)[C@H]1CC[C@H]([C@H]2CC[C@H]([C@H](O)CCCC/C(CCCCCCCC3=C[C@H](C)OC3=O)=N\O)O2)O1 | 0.67 | 0.34 | 73.5 | 1.4 | 2
CCCCCCCCCC[C@H](O)[C@H]1CC[C@H]([C@H]2CC[C@H]([C@H](O)CCCCC(=O)CCCCCCCC3=C[C@H](C)OC3=O)O2)O1 [GUANACONE] | 2.1 | 1.52 | – | 6.1 | 1.4
CCCCCC(CCCC[C@H](OC(C)=O)[C@H]1CC[C@H]([C@H]2CC[C@H]([C@@H](CCCCCCCCCCCCC3=C[C@H](C)OC3=O)OC(C)=O)O2)O1)OC(C)=O (stereo partly specified) | 248 | 2.1 | – | 8.4 | 118
CCCCCCCCCC[C@H](OS(C)(=O)=O)[C@H]1CC[C@@H]([C@@H]2CC[C@H]([C@@H](CCCCCCCCCC[C@H](CC3=C[C@H](C)OC3=O)OS(C)(=O)=O)OS(C)(=O)=O)O2)O1 | 438 | 1.68 | 6.7 | – | 260
CCCCCC/C(CCC[C@H](O)[C@H]1CC[C@H]([C@H]2CC[C@H]([C@H](O)CCCCCCCCCCCCC3=C[C@H](C)OC3=O)O2)O1)=N\O | 0.9 | 0.74 | 33.8 | 3 | 1.2
CCCCCCCCCC/C(=N\O)[C@H]1CC[C@@H]([C@@H]2CC[C@H]([C@H](O)CCCCCCCCCC/C(CC3=C[C@H](C)OC3=O)=N\O)O2)O1 | 0.39 | 0.34 | 73.5 | 1.4 | 1.1
CCCCCCCCCC[C@@H](O)[C@@H]1CC[C@@H]([C@@H]2CC[C@@H]([C@H](O)CCCCCCCCCC(O)CC3=CC(C)OC3=O)O2)O1 (stereo partly specified) [BULLATACIN] | 0.61 | 0.51 | 49 | 2 | 1.2
CCCCC[C@H](O)CCCC[C@H](O)[C@H]1CC[C@H]([C@H]2CC[C@H]([C@H](O)CCCCCCCCCCCCC3=C[C@H](C)OC3=O)O2)O1 [MOTRILIN] | 0.81 | 0.41 | 61 | 1.6 | 2
CCCCCCCCCC[C@H](O)[C@H]1CC[C@H]([C@H]2CC[C@H]([C@H](O)CCCCCCCCCCCCC3=C[C@H](C)OC3=O)O2)O1 [BULLANIN] | 0.44 | 0.32 | 78.1 | 1.3 | 1.4
CCCCCCCCCCC(=O)[C@H]1CC[C@H]([C@H]2CC[C@H](C(=O)CCCCC(=O)CCCCCCCC3=C[C@H](C)OC3=O)O2)O1 | 2.5 | 1.65 | – | 6.6 | 1.5
CCCCCCCCCC[C@H](O)[C@H]1CC[C@@H]([C@@H]2CC[C@H]([C@H](O)CCCCCCCCCC[C@@H](O)CC3=C[C@H](C)OC3=O)O2)O1 [rolliniastatin-1] | 0.74 | 0.6 | 41.7 | 2.4 | 1.2
CCCCCCCCCC[C@H](O)[C@H]1CC[C@@H]([C@@H]2CC[C@H]([C@H](O)CCCCCCCCCC/C(CC3=C[C@H](C)OC3=O)=N\O)O2)O1 | 0.29 | 0.25 | 100 | 1 | 1.1
CCCCCC(CCCC[C@H](OS(C)(=O)=O)[C@H]1CC[C@H]([C@H]2CC[C@H]([C@@H](CCCCCCCCCCCCC3=C[C@H](C)OC3=O)OS(C)(=O)=O)O2)O1)OS(C)(=O)=O (stereo partly specified) | 64 | 2.9 | – | 12 | 22
CCCCCC[C@@H](CCC[C@H](OS(C)(=O)=O)[C@H]1CC[C@H]([C@H]2CC[C@H]([C@@H](CCCCCCCCCCCCC3=C[C@H](C)OC3=O)OS(C)(=O)=O)O2)O1)OS(C)(=O)=O | 2040 | 14.1 | – | 56 | 144
CCCCCCCCCC[C@H](O)[C@H]1CC[C@H]([C@H]2CC[C@H]([C@H](O)CCCCC(O)CCCCCCCC3=C[C@H](C)OC3=O)O2)O1 (stereo partly specified) | 1.9 | 0.95 | 26.3 | 3.8 | 2
CCCCCCCCCCC(=O)[C@H]1CC[C@@H]([C@@H]2CC[C@H]([C@H](O)CCCCCCCCCCC(=O)CC3=C[C@H](C)OC3=O)O2)O1 | 0.6 | 0.34 | 73.5 | 1.4 | 1.8
CCCCCC[C@@H](CCC[C@H](OC(C)=O)[C@H]1CC[C@H]([C@H]2CC[C@H]([C@@H](CCCCCCCCCCCCC3=C[C@H](C)OC3=O)OC(C)=O)O2)O1)OC(C)=O | 2940 | 5 | – | 20 | 587
CCCCCCCCCC[C@H](O)[C@H]1CC[C@@H]([C@@H]2CC[C@H]([C@H](O)CCCCCCCC[C@@H](O)CC3=C[C@H](C)OC3=O)O2)O1 | 0.83 | 0.33 | 75.8 | 1.3 | 2.5
